# Autophagy mod: modulators of autophagy | MEF GFP-LC3 puncta imaging; test concentration mostly 10 µM | calls only at 10 µM (by protocol) | 190,000 compounds, 0.98% hits;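 active means percentage of spot-positive cells more than 3 SD above its plate mean, without a fluorescence outlier flag or 80% toxicity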;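 further: spot-positive cell cutoff set from DMSO-treated cells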
# HCT116 bCat-KO: beta-catenin-lacking colon tumor cell growth suppression; HCT116 beta-catenin knockout viability, CellTiter-Glo, 60 h; stronger effect = lower value; AID 818; 140,000 compounds, 1.5% hits; viability, % at 10 µM;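 active means viability at or under a set limit, the compound median less 4 SD, cut at about 6% in these data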;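 further: 0% = Hyamine 1622 control at 20 µM and 100% = untreated cell control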
# Dynein transport: blocks dynein driven cargo transport along microtubules. z-score, hits read low. 3617.4 mouse cells, GR-EGFP nuclear translocation imaging; test concentration mostly 20 µM; stimulated with dexamethasone, 1 µM; stronger effect = lower value. 220,000 compounds, 0.47% hits;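 active means plate z-score of nuclear minus cytoplasmic receptor signal below a set negative limit, without overly bright fluorescence or cell loss, cut at about -3.5 in these data, passing the limit was not always enough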;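 further: z-score of nuclear minus cytoplasmic ring GR-EGFP intensity difference per well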
#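 Buffer or medium: tet-free medium with charcoal-stripped serum / Also added: dexamethasone agonist, 1.0 µM final, for 30 min / Timing: induction 48 h, compound 1 h, agonist 30 min / Measured by: high-content fluorescence imaging after fixation / Read-out: nuclear-to-cytoplasmic GR-EGFP distribution per well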
# Lmaj promast: Leishmania major promastigote growth inhibition; Leishmania major promastigotes, resazurin fluorescence viability; inhibition, % at 10 µM; 200,000 compounds, 9% hits; in the data active means inhibition above about 50%;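 further: promastigotes grown with compound for 44 hours at 28 °C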
# PTEN del growth: suppresses growth of cells with PTEN deletion; viability, % at 10 µM; HCT116 PTEN-null viability, CellTiter-Glo, 60 h; stronger effect = lower value; 140,000 compounds, 1.2% hits;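 active means viability at or below a set limit, 4 SD under the median of all tested compounds, cut at about 3.7% in these data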;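 further: PTEN knockout HCT116 line with beta catenin targeted HCT116 as companion control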
# * = called active by the depositor; i = inactive; x = no result given; + = active, no number. The list is not random: actives were taken first. Their share in the collection is about 9.2%.
SMILES,Autophagy mod,HCT116 bCat-KO,Dynein transport,Lmaj promast,PTEN del growth
O=C(NCC1CCCO1)C(c1cccs1)N(Cc1cccs1)C(=O)c1ccc(-c2ccccc2)[nH]1 (stereo not drawn),i,81.7,-1.36,99.3*,69.2
CCn1c(SCC(=O)Nc2nccs2)nnc1-c1ccccc1,i,105.8,0.538,2.1,114.2
COc1cc(C(C)=O)ccc1COc1ccc(C(=O)O)cc1OC,x,x,1.57,x,x
CCOC(=O)N1CCN(CCC(=O)Nc2ccc(Br)c(C)c2)CC1,i,x,-0.434,85.4*,x
O=C(CSc1nc2cc([N+](=O)[O-])ccc2n1-c1ccccc1)NCc1ccc2c(c1)OCO2,i,95.9,0.486,-3.5,89.8
CC(=O)/C(N=Nc1ccc2c(c1)OCCO2)=C(\C)O,i,x,0.915,-8.9,x
CCOC(=O)c1c2c(n(C)c1COC)C(=O)C(=O)c1ccc(Br)cc1-2,i,x,0.0343,99.6*,x
CC(=O)c1c(C(C)=O)c(C)n(-c2nc(-c3ccc(Br)cc3)c(C)s2)c1C,i,61.4,-0.311,29.3,74.2
CCN(CC)C(=O)C1CCN(Cc2cccc(OCc3ccccc3)c2)CC1,i,84.0,0.0238,100.3*,82.2
C[C@H](NC(=O)c1ccco1)C(=O)Nc1cccc([N+](=O)[O-])c1,i,x,-0.706,-7.2,x
COc1cc2nc(N(C)C)nc(N)c2cc1OC,i,16.3,1.31,99.9*,13.2
Nc1ccc(SCC(=O)Nc2cccc([N+](=O)[O-])c2)cc1,i,x,-0.781,-4.7,x
Cc1ccc(/C=C2/NC(=O)N(Cc3ccccc3)C2=O)s1,i,98.7,-5.2,72.8*,89.9
COc1ccccc1N(CC(=O)NC(C)(C)C)C(=O)c1ccc(Cl)nc1,i,x,0.0136,-4.1,x
Cc1nccn1S(=O)(=O)c1ccc(Br)cc1Br,i,89.0,-0.155,85.9*,93.7
CCOC(=O)C1(CCCc2ccccc2)CCN(C(=O)CCCn2cncn2)CC1,i,x,0.612,-7.1,x
Cc1nn(-c2ccc([N+](=O)[O-])cc2)c2c1C(c1ccc(OC(F)F)cc1)N1C(=N2)C(=O)Nc2ccccc21 (stereo not drawn),i,x,-0.238,68.0*,x
Cc1c(Cl)cccc1NC(=S)NCc1ccccc1,i,x,1.04,72.5*,x
COC(=O)C1=C(CN2CCN(C)CC2)NC(=O)NC1c1cc(C)ccc1C (stereo not drawn),i,97.8,-0.451,5.9,94.9
COCCn1c(=NC(=O)c2ccc3c(c2)OCO3)c(C#N)cc2c(=O)n3cccc(C)c3nc21,i,95.6,-1.27,35.9,73.2
CCOc1ccccc1NC(=O)CSc1nnc(-c2ccco2)n1Cc1ccco1,i,95.8,0.487,12.7,97.0
COC(=O)Cc1ccc(NC(=S)N2CCN(c3cc(Cl)ccc3C)CC2)cc1,i,x,-0.528,0.8,x
COc1cc(CNCCCN2CCOCC2)cc(Br)c1OCc1ccc(Cl)cc1,i,x,5.82,100.5*,x
COc1cc(/C=N/NC(=S)N/N=C/c2cc(OC)c(OC)c(OC)c2)cc(OC)c1OC,i,97.6,1.66,55.0*,89.1
Clc1ccc(Sc2ccc(/C=N/n3cnnc3)o2)cc1,i,80.2,-0.797,66.0*,88.4
SMILES,Autophagy mod,HCT116 bCat-KO,Dynein transport,Lmaj promast,PTEN del growth
Cc1sc(NC(=O)CN(C)C2CCCCC2)nc1-c1ccc2c(c1)CCN2S(=O)(=O)c1ccccc1,i,75.7,-0.762,44.6,69.1
CC1CC(=O)C2=C(C1)Nc1ccccc1SC2c1ccc(F)cc1 (stereo not drawn),i,80.1,-0.126,68.0*,66.5
Cc1ccc(C(=O)CSc2nnc(CNc3ccc(C)cc3C)n2Cc2ccco2)cc1,i,69.3,-0.117,59.8*,59.3
CC1(c2nnc(-c3ccncc3)o2)CC(c2ccc([N+](=O)[O-])cc2)=NO1 (stereo not drawn),x,x,0.0326,x,x
Cc1cc(-c2cc(-c3ccc(Cl)cc3)nc(N)c2C#N)co1,i,63.6,-1.72,62.3*,67.9
CCCn1c(NCc2ccc3c(c2)OCO3)nc2ccccc21,i,81.9,-0.848,82.1*,91.0
COc1ccc(-c2nc3ccccn3c2/N=C/c2ccc(OC)c(OC)c2)cc1O,i,79.5,0.931,60.1*,88.4
CCCSc1ccc(-c2nn(-c3ccccc3)cc2/C=C(/C#N)C(=O)NCCCOC)cc1,i,73.6,0.872,86.2*,85.0
COc1ccc(NC(=O)c2ccccc2F)cc1Cl,i,90.0,-0.428,-0.9,84.8
CC1CN(CC(O)COc2ccccc2C(C)(C)C)CC(C)O1 (stereo not drawn),i,69.6,-0.991,92.3*,74.3
Cc1nc(NC(=O)CN2CCOCC2)sc1-c1ccccc1,i,87.4,-1.11,51.0*,80.1
CN1CCN(c2cc(N3CCc4ccccc4C3)c(F)cc2[N+](=O)[O-])CC1,i,6.5,-0.106,75.6*,5.4
CSCCC(NC(=O)c1ccc(C(C)(C)C)cc1)C(=O)O (stereo not drawn),i,x,-0.182,2.0,x
Clc1ncccc1-c1nc2ccccc2n1Cc1ccccc1,i,87.9,1.46,94.5*,82.1
O=C(Cn1c2ccccc2c(=O)c2ccccc21)N/N=C/c1cc([N+](=O)[O-])ccc1N1CCCCC1,+,25.1,-0.326,-0.1,15.9
C/C(=N\Nc1cccc(C(=O)O)c1)c1ccc(Cl)s1,i,x,2.03,13.9,x
CCOC(=O)NC1(C(F)(F)F)C(=O)N(Cc2ccccn2)C2=C1C(=O)CC(C)(C)C2 (stereo not drawn),i,100.2,-0.715,-3.1,108.5
COc1ccc(NC(=S)NNC(=O)c2cccnc2)cc1OC,i,x,-0.118,-7.2,x
Cc1cc(C)c(OC2(c3ccccc3)OC(=O)c3ccccc32)c(C)c1 (stereo not drawn),i,56.9,0.989,3.2,59.8
O=C(Nc1ccc(OC(=O)c2ccco2)cc1)c1ccco1,i,93.6,-0.548,-2.2,86.6
CCC(Sc1nc2ccc(N)cc2s1)C(=O)Nc1nccs1 (stereo not drawn),i,83.0,0.174,54.8*,76.2
CP(=O)(Nc1cc(Cl)ccc1Cl)c1nc2c(s1)CCCC2 (stereo not drawn),x,x,-0.123,x,x
CCCC(=O)Nc1ccc(C(=O)Nc2nnc(COCC)s2)cc1,i,100.0,0.565,-2.9,98.6
O=C(Nc1ccc(S(=O)(=O)Nc2nccs2)cc1)c1ccc(N2C(=O)c3ccccc3C2=O)cc1,i,x,-0.0864,100.6*,x
COc1ccc(C(=O)Nc2ccccc2C(=O)O)cc1Cl,i,94.3,0.753,67.2*,97.3
SMILES,Autophagy mod,HCT116 bCat-KO,Dynein transport,Lmaj promast,PTEN del growth
CCC(C)Nc1c2c(nc3c(-c4ccccc4)c(C)nn13)CCC2 (stereo not drawn),i,83.5,-0.67,13.5,79.7
O=C(NNc1ccc(C(F)(F)F)cc1[N+](=O)[O-])c1ccc(NS(=O)(=O)c2ccc(F)cc2)cc1,i,81.3,-0.378,51.8*,72.3
CCCCN(CC)Cc1c(O)ccc2c(-c3ccccc3)cc(=O)oc12,x,x,0.678,x,x
O=C(Nc1nc2ccccc2n1Cc1ccccc1)c1ccc(COc2ccccc2[N+](=O)[O-])o1,+,11.2,2.81,-2.9,19.5
CC1=CC(=O)C(C(C)=Nc2ccccc2Cl)C(=O)O1 (stereo not drawn),x,x,-0.85,x,x
CC(=O)Nc1ccc(OCC(O)Cn2ccnc2C)cc1 (stereo not drawn),i,x,0.371,-3.7,x
Cc1c(Cl)cccc1NC(=S)NCc1ccc(Cl)cc1,i,x,0.625,-0.9,x
CCN(CC)CCCNC(=O)/C=C/C(=O)O,x,x,-1.03,x,x

# Bioassay records deposited in PubChem by several laboratories.
